# Source: PubChem BioAssay (several laboratories)
# Compounds with a hit are over-represented: about 1.8% of the library has one in this group of screens.
# iPSC survival up: increases survival of single human iPS cells; hiPSC single-cell survival, ATPlite luminescence; 100% = ROCK inhibitor wells, 0% = DMSO; actives 0.044% (n = 360,000); survival enhancement, % at 20 µM; in the data active = survival enhancement above about 18%;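 also: cells exposed to compounds for 16 hours before the ATP read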
# Cneo AK release: Cryptococcus neoformans lysis via adenylate kinase release; C. neoformans lysis, adenylate kinase release luminescence, 4 h; normalised: neutral wells 0, clomiphene wells 100; lysis activity, % at 15 µM; actives 0.2% (n = 360,000);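 active = mean lysis activity across replicates of at least 80%, whatever share of replicates individually reach that level; inactive = mean lysis activity below 80%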
#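 Material – Cryptococcus neoformans yeast cells · Quantity – 5 × 10^6 yeast cells/mL · Buffer or medium – YPD medium · Compound – single dose · Timing – 4 h static compound exposure, 37 °C, read 1 h post-reagent · Signal – adenylate kinase release luminescence · Read-out basis – lysis from increased AK signal · Benchmarks – Clomiphene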
# SKN-1 inh: inhibitors of C. elegans SKN-1; C. elegans VP596 Pgst-4::GFP/RFP ratio, acrylamide-induced, 24 h; actives 0.49% (n = 360,000); AID 624304; inhibition, % at 21.8 µM;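 active = interference check ratio from 0.5 to 1.5 plus GFP to RFP signal ratio inhibition reaching or exceeding a fixed threshold, cut at about 30% in these data, passing the limit was not always enough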
# rRNA inh HTS: selective bacterial rRNA inhibition in E. coli | actives 1.6% (n = 350,000) | AID 720706 | E. coli WT GFP vs humanized-ribosome RFP mutants, fluorescence, 24 h; hits give low values; DMSO median 0, no signal -100 | GFP signal change (wild-type ribosome), % (concentration not given with the values);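 active = significant combined selectivity score with lowered wild-type GFP, culture density cut under 30%, mutant RFP and density less affected; inactive = any of these conditions unmet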
# MT1-MMP act inh: blocks activation of human MT1-MMP; GFP/RFP ratio change, % at 20 µM; actives 0.061% (n = 360,000); HT1080 RFP-PRO-GFP cells, GFP/RFP ratio fluorescence, overnight; percent of plate control window, DMSO zero; P50281;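 active = GFP/RFP ratio change of at least 30% with cell ATP level not reduced by more than half and red fluorescence within 50% of control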
#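 Assay system: HT1080 RFP-PRO-GFP cells | Dosing: 20 µM single dose, 1% DMSO | Incubation: Cells overnight before dosing, compound overnight, 37 °C, 5% CO2 | Evaluation: GFP/RFP fluorescence ratio | Control set: DMSO-only wells and HT1080 RFP-L50D-GFP cell wells as references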
# DAGLB inh: blocks human DAGLB lipase activity; HEK293T DAGLB membrane lysate, EnzChek fluorogenic substrate; inhibition, % at 5.17 µM; actives 0.059% (n = 340,000); in the data active = inhibition above about 34%;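 also: 0% = enzyme with vehicle and 100% = wells lacking enzyme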
# Target sequence (Q8NCG7 whole entry, looked up): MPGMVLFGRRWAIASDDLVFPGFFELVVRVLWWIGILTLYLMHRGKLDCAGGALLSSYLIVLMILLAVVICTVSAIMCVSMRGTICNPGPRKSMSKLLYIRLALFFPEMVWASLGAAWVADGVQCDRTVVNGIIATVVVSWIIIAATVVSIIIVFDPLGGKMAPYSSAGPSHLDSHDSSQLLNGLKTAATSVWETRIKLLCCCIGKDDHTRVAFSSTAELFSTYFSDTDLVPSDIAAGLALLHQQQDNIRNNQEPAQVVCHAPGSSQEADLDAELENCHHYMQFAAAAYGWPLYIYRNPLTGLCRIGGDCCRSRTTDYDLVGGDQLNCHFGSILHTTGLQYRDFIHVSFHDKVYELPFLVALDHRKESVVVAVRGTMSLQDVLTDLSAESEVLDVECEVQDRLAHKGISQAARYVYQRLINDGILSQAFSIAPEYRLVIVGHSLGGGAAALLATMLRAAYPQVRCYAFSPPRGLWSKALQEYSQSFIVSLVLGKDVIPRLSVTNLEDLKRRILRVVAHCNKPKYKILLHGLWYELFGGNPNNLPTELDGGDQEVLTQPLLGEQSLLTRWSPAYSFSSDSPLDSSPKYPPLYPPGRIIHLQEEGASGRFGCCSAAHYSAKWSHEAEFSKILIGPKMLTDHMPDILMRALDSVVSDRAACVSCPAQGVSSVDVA
# * = called active by the depositor; nt = not tested or not shown.
SMILES,iPSC survival up,Cneo AK release,SKN-1 inh,rRNA inh HTS,MT1-MMP act inh,DAGLB inh
C=CC1CN2CCC1C[C@@H]2CO (some centres undefined),nt,1,nt,nt,nt,nt
COc1cc(N2CCOCC2)ccc1/C=C1\C(=O)NC(=O)N(C2CCCCC2)C1=O,0,nt,50*,nt,1,11
COC(=O)C1=C(C(=O)OC)C2OC1c1cc3ccccc3cc12,-4,nt,-21,-19*,2,-3
C[C@]12CCC3[C@@H](CCC4=CC(=O)CC[C@@]43CO)C1CCC2=O (some centres undefined),3,-1,-3,13,0,-1
CS(=O)(=O)N1CC2NC(C1)C2c1ccc(Br)cc1 (centres undefined),nt,nt,nt,-3,nt,nt
O=[N+]([O-])c1ccc(N2CCOCC2)c2cccnc12,0,-2,3,0,5,-1
CC[C@H]1C=C(C(=O)N[C@@]2(C(=O)O)C[C@H]2CC)[C@H]2CCC(=O)[C@H]2C1,nt,9,nt,nt,nt,nt
CN1C(=O)/C(=C\c2ccc(Br)s2)C(=O)NC1=S,0,6,37*,4,nt,7
O=c1[nH]c(=S)n(C2CC2)c(O)c1/C=N/Nc1cccc2ccccc12,5,-10,10,nt,2,14
Cc1ccc(-n2c(O)c(C=Nc3ccc(S(=O)(=O)N(C)C)cc3)c(=O)[nH]c2=O)cc1,-1,0,34*,nt,-207,-3
Cc1cccc(NP(=O)(Oc2ccccc2F)Oc2ccccc2F)c1C,3,5,4,-29*,-10,-3
COc1ccc(CN2CCCC(C(=O)c3cccc(Cl)c3)C2)cc1 (centres undefined),0,27,43*,-13,-1,-3
Cc1ccccc1N1C(=O)NC(=O)/C(=C/c2ccc(N3CCOCC3)o2)C1=O,-1,-1,19,15,-48,-10
COc1cc2c3c(c1OC)-c1cc(O)ccc1CC3NCC2 (centres undefined),1,-3,17,nt,0,-1
CNC(=O)Oc1cccc(-c2cn3cc(OC(=O)NC)ccc3n2)c1,-2,nt,50*,8,nt,-2
O=[N+]([O-])c1ccc(N2CCOCC2)c2c1no[n+]2[O-],-6,-6,21,-24*,-157,-4
CN1CCN(C(=O)CN=[N+]=[N-])CC1,nt,-4,nt,nt,nt,nt
COc1cccc(C(=O)C2CCCN(Cc3ccc4nonc4c3)C2)c1 (centres undefined),-2,nt,-1,-27,1,-9
COC(=O)[C@H]1[C@H](CO)[C@H]2Cn3c(ccc(C4=CCCCC4)c3=O)[C@@H]1N2CCc1ccccc1,nt,2,nt,-8,nt,nt
CC(=O)N1[C@@H]2Cn3c(ccc(-c4cccc(C(=O)N(C)C)c4)c3=O)[C@H]1[C@@H](C(=O)O)[C@@H]2CO,nt,nt,nt,3,nt,nt
C=C(C)[C@@]12OC3(c4ccccc4)O[C@@H]1C1[C@@H]4O[C@]4(CO)[C@@H](O)[C@]4(O)C(=O)C(C)=C[C@H]4[C@@]1(O3)[C@H](C)[C@H]2OC(=O)/C=C/C=C/c1ccccc1 (some centres undefined),42*,0,70*,nt,-18,-5
O=C1C=C(N2CC2)c2ccccc2C1=O,-1,-4,37*,-5,19,1
COC(=O)[C@@H]1[C@@H](CO)[C@@H]2Cn3c(ccc(-c4ccccc4F)c3=O)[C@H]1N2Cc1ccccc1,nt,-5,nt,-2,nt,nt
Cc1c(C(c2ccc(O)cc2)c2c(O)c3ccccc3oc2=O)c(=O)n(-c2ccccc2)n1C (centres undefined),-1,nt,2,-14*,4,-1
COc1ccc(CCn2c(O)c(C=NCCN3CCCCC3)c(=O)[nH]c2=O)cc1OC,2,-1,5,nt,3,1
SMILES,iPSC survival up,Cneo AK release,SKN-1 inh,rRNA inh HTS,MT1-MMP act inh,DAGLB inh
CN1[C@@H]2CN(CC(F)(F)F)C[C@H]1C2c1ccc(Br)cc1 (some centres undefined),nt,nt,nt,-4,nt,nt
O=C(c1cccc(Cl)c1)C1CCCN(Cc2ccon2)C1 (centres undefined),-2,nt,5,14,0,-2
NC1=C([N+](=O)[O-])C(c2ccc3c(c2)OCO3)c2c(c3ccccc3oc2=O)O1 (centres undefined),nt,nt,nt,-29*,nt,nt
CC(=O)N1C[C@@H]2C(c3ccccc3)[C@H](C1)N2CC1CC1 (some centres undefined),nt,nt,nt,1,nt,nt
CN1C2CCC1/C(=C/c1ccccn1)C(=O)/C2=C\c1ccccn1,34*,-10,-13,-21,-38,-5
CCC(=O)N1N=C(c2c(O)n(CCc3ccccc3)c(=O)[nH]c2=O)CC1c1ccc(OC)c(OC)c1 (centres undefined),0,0,-10,-28*,6,nt
COc1ccc(NC(=S)NC(NC(=O)CF)C(Cl)(Cl)Cl)cc1[N+](=O)[O-] (centres undefined),0,2,-12,-22*,0,6
CC=Cc1ccc2n(c1=O)C[C@H]1[C@H](CO)[C@@H](C(=O)N(C)C)[C@@H]2N1C (mixture of isomers),nt,36,nt,10,nt,nt
O=C(c1cccc(Cl)c1)C1CCCN(Cc2cccc3cnccc23)C1 (centres undefined),-1,nt,0,-52,-12,-4
COc1cc2c(cc1OC)-c1c(OC)c(OC)cc3c1[C@H](C2)[N+](C)(C)CC3,2,1,7,-25*,1,-1
OCC[n+]1c2ccccc2nc2ccc(N3CCOCC3)cc21,0,0,38*,nt,11,nt
Cc1ccccc1-n1c(/C=C/c2ccccn2)nc2ccccc2c1=O,0,3,-12,4,-3,-12
C[C@]12C=CC(=O)C=C1C=C[C@@H]1C2CC[C@]2(C)C(=O)CCC12 (some centres undefined),-1,-1,25,-28*,-1,0
Oc1ccc(/C=N/NP(=S)(c2ccccc2)c2ccccc2)cc1,-1,-1,38*,nt,-2,1
Cc1ccccc1N1C(=O)NC(=O)/C(=C\c2cc(Br)c(N3CCOCC3)o2)C1=O,0,nt,38*,nt,-123,2
O=[N+]([O-])c1ccc(N2CCCCC2)c2ncccc12,0,-2,17,-43*,7,4
Cc1ccc(-c2cc(-c3ccc(C)cc3)[n+](-c3ccccc3)c(-c3ccc(C)cc3)c2)cc1,-6,-8,11,nt,-14,11
CS(=O)(=O)N1C[C@@H]2N[C@H](C1)C2c1ccccc1 (some centres undefined),nt,nt,nt,0,nt,nt
